Test system: Mycobacterium tuberculosis
Assay: In vitro activity against Mycobacterium tuberculosis (ATCC 27294)
Format: functional
Conditions: not given
Outline: (§1)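 Broth macrodilution MIC. Cultures were grown in modified Middlebrook 7H10 broth (agar and malachite green omitted) with 10% OADC and 0.05% Tween 80, shaken at 37 °C for 3 days, then diluted in 7H10 broth to 1 Klett unit/mL. Test agents were dissolved in water or DMSO and filter-sterilised, then serially diluted 2-fold in 7H10 broth at pH 5.8. Tubes were shaken at 37 °C for 7–10 days, with a drug-free control. MIC was the lowest concentration with no visible turbidity, expressed in mmol/L.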

Point of comparison: `CCCCCCCC(C)(CCCCC)OC(=O)c1cnc(Cl)cn1` (configuration not stated), “Log 1/MMIC” value 2.249. Against it:
- COC(=O)c1cnc(I)cn1 — lower, 1.218
- CCC(C)(CC)OC(=O)c1cnc(Cl)cn1 — lower, 1.482
- CCCCCCCCCCOC(=O)c1cnccn1 — higher, 2.723
- CCCCCCC(CCCCCC)OC(=O)c1cnc(Cl)cn1 — higher, 3.135
- CCCCCCCCCC(C)OC(=O)c1cnc(Cl)cn1 (configuration not stated) — higher, 3.087
- CCCCCC(C)(CCCC)OC(=O)c1cnc(Cl)cn1 (configuration not stated) — lower, 1.893
- CCCCCCCOC(=O)c1cnc(Cl)cn1 — higher, 3.631
- CCOC(=O)c1cnc(Cl)cn1 — within 0.2 log units, 2.271
- CCCCCCCCCOC(=O)c1cnc(Cl)cn1 — higher, 3.977
- CCCCCCCCCOC(=O)c1cnc(C)cn1 — within 0.2 log units, 2.422
- CCCCCCCCOC(=O)c1cnc(Cl)cn1 — higher, 3.654

Test system: Mycobacterium avium
Assay: In vitro activity against Mycobacterium avium (ATCC 49601).
Format: functional
Conditions: not given
Outline: as §1

Point of comparison: `CCCCCCCCC(C)(CCCC)OC(=O)c1cnc(Cl)cn1` (configuration not stated), “Log 1/MMIC” value 0.744. Against it:
- CCCCCCC(C)(CCCC)OC(=O)c1cnc(Cl)cn1 (configuration not stated) — lower, 0.106
- O=C(OCc1ccccc1)c1cnc(Cl)cn1 — higher, 1.794
- CCCCCCCCCCOC(=O)c1cnc(Cl)cn1 — higher, 1.271
- COC(=O)c1cnc(I)cn1 — lower, 0.013
- CCC(C)(CC)OC(=O)c1cnc(Cl)cn1 — lower, -0.023
- CCCCCCCCCCOC(=O)c1cnccn1 — higher, 1.519
- CCCCCCC(CCCCCC)OC(=O)c1cnc(Cl)cn1 — within 0.2 log units, 0.726
- CCCCCCCCCC(C)OC(=O)c1cnc(Cl)cn1 (configuration not stated) — higher, 1.291
- CCCCCC(C)(CCCC)OC(=O)c1cnc(Cl)cn1 (configuration not stated) — lower, 0.087
- CCCCCCCOC(=O)c1cnc(Cl)cn1 — higher, 1.205
- CCOC(=O)c1cnc(Cl)cn1 — lower, 0.164
- CCCCCCCCCOC(=O)c1cnc(Cl)cn1 — higher, 1.25
- CCCCCCCCCOC(=O)c1cnc(C)cn1 — within 0.2 log units, 0.917
- CCCCCC(C)(CCCCC)OC(=O)c1cnc(Cl)cn1 — within 0.2 log units, 0.708
- CCCCCCCCOC(=O)c1cnc(Cl)cn1 — higher, 1.228
- CCCCCCC(C)OC(=O)c1cnc(Cl)cn1 (configuration not stated) — within 0.2 log units, 0.927
- CCCCCCCC(C)(CCCCC)OC(=O)c1cnc(Cl)cn1 (configuration not stated) — the same, 0.744

Test system: not listed separately
Assay: Partition coefficient (logP)
Format: physicochemical
Conditions: octanol/water

Point of comparison: `COC(=O)c1cnc(I)cn1`, logP 0.91. Against it:
- CCCCCCC(C)(CCCC)OC(=O)c1cnc(Cl)cn1 (configuration not stated) — higher, 5.93
- O=C(OCc1ccccc1)c1cnc(Cl)cn1 — higher, 2.39
- CCCCCCCCC(C)(CCCC)OC(=O)c1cnc(Cl)cn1 (configuration not stated) — higher, 7.05
- CCCCCCCCCCOC(=O)c1cnc(Cl)cn1 — higher, 5.48
- CCC(C)(CC)OC(=O)c1cnc(Cl)cn1 — higher, 2.74
- CCCCCCCCCCOC(=O)c1cnccn1 — higher, 4.58
- CCCCCCC(CCCCCC)OC(=O)c1cnc(Cl)cn1 — higher, 7.04
- CCCCCCCCCC(C)OC(=O)c1cnc(Cl)cn1 (configuration not stated) — higher, 5.25
- CCCCCC(C)(CCCC)OC(=O)c1cnc(Cl)cn1 (configuration not stated) — higher, 5.3
- CCCCCCCOC(=O)c1cnc(Cl)cn1 — higher, 3.87
- CCOC(=O)c1cnc(Cl)cn1 — higher, 1.19
- CCCCCCCCCOC(=O)c1cnc(Cl)cn1 — higher, 4.98
- CCCCCCCCCOC(=O)c1cnc(C)cn1 — higher, 4.46
- CCCCCC(C)(CCCCC)OC(=O)c1cnc(Cl)cn1 — higher, 5.82
- CCCCCCCCOC(=O)c1cnc(Cl)cn1 — higher, 4.48
- CCCCCCC(C)OC(=O)c1cnc(Cl)cn1 (configuration not stated) — higher, 3.63
- CCCCCCCC(C)(CCCCC)OC(=O)c1cnc(Cl)cn1 (configuration not stated) — higher, 6.96

Test system: not listed separately
Assay: T1/2 in equine serum
Format: ADME, organism-based, Equus caballus
Conditions: horse
Outline: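 Ester from a 1 mg/mL stock was mixed with 5% aqueous equine serum in 0.01 M KH2PO4, pH 7.2. Remaining ester was measured by isocratic reverse-phase HPLC (80% acetonitrile/20% 0.1 M sodium acetate, pH 5.0), with UV detection at 265 nm against a standard curve. Half-life is the time to 50% conversion to the acid.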

Point of comparison: `CCCCCC(C)(CCCCC)OC(=O)c1cnc(Cl)cn1`, half-life 360 min. Against it:
- CCCCCCC(C)(CCCC)OC(=O)c1cnc(Cl)cn1 (configuration not stated) — 1.8-fold higher, 648 min
- O=C(OCc1ccccc1)c1cnc(Cl)cn1 — 72-fold lower, 5 min
- CCCCCCCCC(C)(CCCC)OC(=O)c1cnc(Cl)cn1 (configuration not stated) — 3.2-fold higher, 1140 min
- CCCCCCCCCCOC(=O)c1cnc(Cl)cn1 — 190-fold lower, 1.9 min
- COC(=O)c1cnc(I)cn1 — 1.8-fold lower, 200 min
- CCC(C)(CC)OC(=O)c1cnc(Cl)cn1 — 2.8-fold higher, 1020 min
- CCCCCCCCCCOC(=O)c1cnccn1 — 450-fold lower, 0.8 min
- CCCCCCC(CCCCCC)OC(=O)c1cnc(Cl)cn1 — 6-fold lower, 60 min
- CCCCCCCCCC(C)OC(=O)c1cnc(Cl)cn1 (configuration not stated) — 12-fold lower, 29.6 min
- CCCCCC(C)(CCCC)OC(=O)c1cnc(Cl)cn1 (configuration not stated) — within 1.5-fold, 390 min
- CCCCCCCOC(=O)c1cnc(Cl)cn1 — 110-fold lower, 3.2 min
- CCOC(=O)c1cnc(Cl)cn1 — 3.3-fold lower, 110 min
- CCCCCCCCCOC(=O)c1cnc(Cl)cn1 — 160-fold lower, 2.3 min
- CCCCCCCCCOC(=O)c1cnc(C)cn1 — 360-fold lower, 1 min
- CCCCCCCCOC(=O)c1cnc(Cl)cn1 — 280-fold lower, 1.3 min
- CCCCCCC(C)OC(=O)c1cnc(Cl)cn1 (configuration not stated) — 13-fold lower, 28.2 min
- CCCCCCCC(C)(CCCCC)OC(=O)c1cnc(Cl)cn1 (configuration not stated) — 8.8-fold higher, 3170 min

Test system: Mycobacterium tuberculosis
Assay: In vitro activity against Mycobacterium tuberculosis (ATCC 35828)
Format: functional
Conditions: not given
Outline: as §1

Point of comparison: `CCCCCCCCCCOC(=O)c1cnccn1`, “Log 1/MMIC” value 3.024. Against it:
- CCCCCCC(C)(CCCC)OC(=O)c1cnc(Cl)cn1 (configuration not stated) — lower, 1.31
- CCCCCCCCC(C)(CCCC)OC(=O)c1cnc(Cl)cn1 (configuration not stated) — lower, 1.647
- COC(=O)c1cnc(I)cn1 — lower, 1.218
- CCC(C)(CC)OC(=O)c1cnc(Cl)cn1 — lower, 1.783
- CCCCCCCCCC(C)OC(=O)c1cnc(Cl)cn1 (configuration not stated) — lower, 2.495
- CCOC(=O)c1cnc(Cl)cn1 — lower, 1.067
- CCCCCCCCCOC(=O)c1cnc(Cl)cn1 — higher, 3.977
- CCCCCC(C)(CCCCC)OC(=O)c1cnc(Cl)cn1 — lower, 1.31
- CCCCCCCC(C)(CCCCC)OC(=O)c1cnc(Cl)cn1 (configuration not stated) — lower, 1.647

Test system: Mycobacterium tuberculosis
Assay: In vitro activity against Mycobacterium tuberculosis (ATCC 35801)
Format: functional
Conditions: not given
Outline: as §1

Point of comparison: `CCCCCCCCCOC(=O)c1cnc(C)cn1`, “Log 1/MMIC” value 2.422. Against it:
- CCCCCCC(C)(CCCC)OC(=O)c1cnc(Cl)cn1 (configuration not stated) — lower, 1.611
- O=C(OCc1ccccc1)c1cnc(Cl)cn1 — higher, 2.697
- CCCCCCCCCCOC(=O)c1cnc(Cl)cn1 — higher, 3.077
- COC(=O)c1cnc(I)cn1 — lower, 1.218
- CCC(C)(CC)OC(=O)c1cnc(Cl)cn1 — lower, 1.482
- CCCCCCCCCCOC(=O)c1cnccn1 — higher, 3.024
- CCCCCCCCCC(C)OC(=O)c1cnc(Cl)cn1 (configuration not stated) — higher, 3.398
- CCCCCC(C)(CCCC)OC(=O)c1cnc(Cl)cn1 (configuration not stated) — lower, 1.592
- CCCCCCCCCOC(=O)c1cnc(Cl)cn1 — within 0.2 log units, 2.455
- CCCCCCCC(C)(CCCCC)OC(=O)c1cnc(Cl)cn1 (configuration not stated) — lower, 1.948

Test system: Mycobacterium kansasii
Assay: in vitro activity against Mycobacterium kansasii (SWK).
Format: functional
Conditions: not given
Outline: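 M. kansasii clinical isolate SWK was grown 3 days at 37 °C with shaking in modified Middlebrook 7H10 broth with 10% OADC and 0.05% Tween 80, then diluted. It was tested in serial 2-fold dilutions in 7H10 broth at pH 5.8, shaken at 37 °C for 7–10 days, with a drug-free control. MIC was the lowest concentration giving no visible turbidity, expressed in mmol/L.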

Point of comparison: `CCCCCCC(C)(CCCC)OC(=O)c1cnc(Cl)cn1` (configuration not stated), “Log 1/MMIC” value 1.912. Against it:
- O=C(OCc1ccccc1)c1cnc(Cl)cn1 — higher, 2.396
- CCCCCCCCC(C)(CCCC)OC(=O)c1cnc(Cl)cn1 (configuration not stated) — lower, 1.346
- CCCCCCCCCCOC(=O)c1cnc(Cl)cn1 — higher, 2.776
- COC(=O)c1cnc(I)cn1 — lower, 1.519
- CCC(C)(CC)OC(=O)c1cnc(Cl)cn1 — within 0.2 log units, 2.084
- CCCCCCCCCCOC(=O)c1cnccn1 — higher, 3.723
- CCCCCCC(CCCCCC)OC(=O)c1cnc(Cl)cn1 — higher, 2.834
- CCCCCCCCCC(C)OC(=O)c1cnc(Cl)cn1 (configuration not stated) — higher, 3.097
- CCCCCC(C)(CCCC)OC(=O)c1cnc(Cl)cn1 (configuration not stated) — lower, 1.291
- CCCCCCCOC(=O)c1cnc(Cl)cn1 — higher, 3.932
- CCOC(=O)c1cnc(Cl)cn1 — within 0.2 log units, 1.97
- CCCCCCCCCOC(=O)c1cnc(Cl)cn1 — higher, 3.358
- CCCCCCCCCOC(=O)c1cnc(C)cn1 — higher, 2.121
- CCCCCC(C)(CCCCC)OC(=O)c1cnc(Cl)cn1 — lower, 1.611
- CCCCCCCCOC(=O)c1cnc(Cl)cn1 — higher, 3.955
- CCCCCCC(C)OC(=O)c1cnc(Cl)cn1 (configuration not stated) — higher, 3.035

Test system: Mycobacterium avium
Assay: In vitro activity against Mycobacterium avium (MAC-101).
Format: functional
Conditions: not given
Outline: as §1

Point of comparison: `COC(=O)c1cnc(I)cn1`, “Log 1/MMIC” value 0.013. Against it:
- CCCCCCC(C)(CCCC)OC(=O)c1cnc(Cl)cn1 (configuration not stated) — within 0.2 log units, 0.106
- O=C(OCc1ccccc1)c1cnc(Cl)cn1 — higher, 1.493
- CCCCCCCCC(C)(CCCC)OC(=O)c1cnc(Cl)cn1 (configuration not stated) — higher, 0.744
- CCCCCCCCCCOC(=O)c1cnc(Cl)cn1 — higher, 0.97
- CCC(C)(CC)OC(=O)c1cnc(Cl)cn1 — within 0.2 log units, -0.023
- CCCCCCCCCCOC(=O)c1cnccn1 — higher, 0.917
- CCCCCCC(CCCCCC)OC(=O)c1cnc(Cl)cn1 — higher, 1.329
- CCCCCCCCCC(C)OC(=O)c1cnc(Cl)cn1 (configuration not stated) — higher, 1.291
- CCCCCC(C)(CCCC)OC(=O)c1cnc(Cl)cn1 (configuration not stated) — within 0.2 log units, 0.087
- CCCCCCCOC(=O)c1cnc(Cl)cn1 — higher, 1.506
- CCOC(=O)c1cnc(Cl)cn1 — within 0.2 log units, 0.164
- CCCCCCCCCOC(=O)c1cnc(Cl)cn1 — higher, 0.949
- CCCCCCCCCOC(=O)c1cnc(C)cn1 — higher, 0.616
- CCCCCC(C)(CCCCC)OC(=O)c1cnc(Cl)cn1 — higher, 0.708
- CCCCCCCCOC(=O)c1cnc(Cl)cn1 — higher, 1.228
- CCCCCCC(C)OC(=O)c1cnc(Cl)cn1 (configuration not stated) — higher, 0.927
- CCCCCCCC(C)(CCCCC)OC(=O)c1cnc(Cl)cn1 (configuration not stated) — higher, 0.744
